ChEMBL document CHEMBL1287802, “Convergent synthesis of fluorescence-labeled probes of Annonaceous acetogenins and visualization of their cell distribution” (Bioorg Med Chem, 2010)

Experiments:
Format in all cases: functional
[1] = Growth inhibition of human HBC5 cells after 48 hrs by sulforhodamine B assay; conditions: HBC5, 48 h
Outline: (§1)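 Tested in the JFCR39 panel of 39 human cancer cell lines. Cells were exposed to compound for 48 h, and growth was measured as the change in total cellular protein by sulforhodamine B colorimetry. GI50 (molar concentration for 50% growth inhibition) was calculated by a previously reported method. Fingerprints were plotted as log differences of each line's GI50 from the panel mean.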

St-4 = assay: Growth inhibition of human St-4 cells after 48 hrs by sulforhodamine B assay; conditions: St-4, 48 h; outline: as §1
DMS-114 = assay: Growth inhibition of human DMS114 cells after 48 hrs by sulforhodamine B assay; conditions: DMS-114, 48 h; outline: as §1
SF-268 = assay: Growth inhibition of human SF268 cells after 48 hrs by sulforhodamine B assay; conditions: SF-268, 48 h; outline: as §1
[2] = Growth inhibition of human MDA-MB-23 cells after 48 hrs by sulforhodamine B assay; conditions: MDA-MB-23, 48 h, read-out: pGI50 (converted); outline: as §1
MKN-7 = assay: Growth inhibition of human MKN7 cells after 48 hrs by sulforhodamine B assay; conditions: MKN-7, 48 h; outline: as §1
LOX IMVI = assay: Growth inhibition of human LOXIMVI cells after 48 hrs by sulforhodamine B assay; outline: as §1
SF-539 = assay: Growth inhibition of human SF539 cells after 48 hrs by sulforhodamine B assay; conditions: SF-539, 48 h; outline: as §1
[3] = Growth inhibition of human MKN1 cells after 48 hrs by sulforhodamine B assay; conditions: MKN-1, 48 h; outline: as §1
NCI-H23 = assay: Growth inhibition of human NCI-H23 cells after 48 hrs by sulforhodamine B assay; conditions: NCI-H23, 48 h; outline: as §1
NCI-H226 = assay: Growth inhibition of human NCI-H226 cells after 48 hrs by sulforhodamine B assay; conditions: NCI-H226, 48 h; outline: as §1
MKN-28 = assay: Growth inhibition of human MKN28 cells after 48 hrs by sulforhodamine B assay; conditions: MKN-28, 48 h; outline: as §1
DMS-273 = assay: Growth inhibition of human DMS273 cells after 48 hrs by sulforhodamine B assay; conditions: DMS-273, 48 h; outline: as §1
HCT-15 = assay: Growth inhibition of human HCT15 cells after 48 hrs by sulforhodamine B assay; conditions: HCT-15, 48 h; outline: as §1
HT-29 = assay: Growth inhibition of human HT-29 cells after 48 hrs by sulforhodamine B assay; conditions: HT-29, 48 h; outline: as §1
A549 = assay: Growth inhibition of human A549 cells after 48 hrs by sulforhodamine B assay; conditions: A549, 48 h; outline: as §1
NCI-H522 = assay: Growth inhibition of human NCI-H522 cells after 48 hrs by sulforhodamine B assay; conditions: NCI-H522, 48 h; outline: as §1
[4] = Growth inhibition of human BSY1 cells after 48 hrs by sulforhodamine B assay; conditions: BSY-1, 48 h; outline: as §1
[5] = Growth inhibition of human HBC4 cells after 48 hrs by sulforhodamine B assay; conditions: HBC4, 48 h; outline: as §1
MKN-45 = assay: Growth inhibition of human MKN45 cells after 48 hrs by sulforhodamine B assay; conditions: MKN-45, 48 h; outline: as §1
OVCAR-4 = assay: Growth inhibition of human OVCAR4 cells after 48 hrs by sulforhodamine B assay; conditions: OVCAR-4, 48 h; outline: as §1
ACHN = assay: Growth inhibition of human ACHN cells after 48 hrs by sulforhodamine B assay; outline: as §1
OVCAR-5 = assay: Growth inhibition of human OVCAR5 cells after 48 hrs by sulforhodamine B assay; conditions: OVCAR-5, 48 h; outline: as §1
SK-OV-3 = assay: Growth inhibition of human SKOV3 cells after 48 hrs by sulforhodamine B assay; conditions: SK-OV-3, 48 h; outline: as §1
NCI-H460 = assay: Growth inhibition of human NCI-H460 cells after 48 hrs by sulforhodamine B assay; conditions: NCI-H460, 48 h; outline: as §1
KM12 = assay: Growth inhibition of human KM12 cells after 48 hrs by sulforhodamine B assay; conditions: KM12, 48 h; outline: as §1
MKN-74 = assay: Growth inhibition of human MKN74 cells after 48 hrs by sulforhodamine B assay; conditions: MKN-74, 48 h; outline: as §1
SF-295 = assay: Growth inhibition of human SF295 cells after 48 hrs by sulforhodamine B assay; conditions: SF-295, 48 h; outline: as §1
HCC 2998 = assay: Growth inhibition of human HCC2998 cells after 48 hrs by sulforhodamine B assay; conditions: HCC 2998, 48 h, read-out: pGI50 (converted); outline: as §1
SNB-78 = assay: Growth inhibition of human SNB78 cells after 48 hrs by sulforhodamine B assay; conditions: SNB-78, 48 h; outline: as §1
U-251 = assay: Growth inhibition of human U251 cells after 48 hrs by sulforhodamine B assay; conditions: U-251, 48 h; outline: as §1
PC-3 = assay: Growth inhibition of human PC3 cells after 48 hrs by sulforhodamine B assay; conditions: PC-3, 48 h; outline: as §1
SNB-75 = assay: Growth inhibition of human SNB75 cells after 48 hrs by sulforhodamine B assay; conditions: SNB-75, 48 h; outline: as §1
OVCAR-3 = assay: Growth inhibition of human OVCAR-3 cells after 48 hrs by sulforhodamine B assay; conditions: OVCAR-3, 48 h; outline: as §1
DU-145 = assay: Growth inhibition of human DU145 cells after 48 hrs by sulforhodamine B assay; conditions: DU-145, 48 h, read-out: pGI50 (converted); outline: as §1
[6] = Growth inhibition of human RXF631L cells after 48 hrs by sulforhodamine B assay; conditions: RXF 631, 48 h; outline: as §1
OVCAR-8 = assay: Growth inhibition of human OVCAR8 cells after 48 hrs by sulforhodamine B assay; conditions: OVCAR-8, 48 h; outline: as §1
MCF7 = assay: Growth inhibition of human MCF7 cells after 48 hrs by sulforhodamine B assay; conditions: MCF7, 48 h; outline: as §1
HCT-116 = assay: Growth inhibition of human HCT116 cells after 48 hrs by sulforhodamine B assay; conditions: HCT-116, 48 h; outline: as §1

GI50 (MKN-7): 0.0525 µM
GI50 (NCI-H23): 18.6 µM
GI50 (NCI-H226): 22.9 µM
GI50 (MKN-28): 0.01 µM
GI50 (HCT-15): 72.4 µM
GI50 (HT-29): 69.2 µM
GI50 (A549): 26.3 µM
GI50 (NCI-H522): 8.13 µM
GI50 (MKN-45): 43.7 µM
GI50 (OVCAR-4): 60.3 µM
GI50 (ACHN): 33.9 µM
GI50 (OVCAR-5): 38.9 µM
GI50 (SK-OV-3): 81.3 µM
GI50 (NCI-H460): 51.3 µM
GI50 (MKN-74): 0.191 µM
GI50 (HCC 2998): > 100 µM
GI50 (U-251): 75.9 µM
GI50 (PC-3): 29.5 µM
GI50 (OVCAR-3): 38.9 µM
GI50 (DU-145): > 100 µM
GI50 (OVCAR-8): 69.2 µM
GI50 (MCF7): 16.2 µM
GI50 (HCT-116): 15.8 µM
Structure (SMILES): C[C@H]1C=C(CCCCCCCCCCCC[C@@H](O)[C@H]2CC[C@H]([C@H](O)CCCCCCCCCNc3ccc([N+](=O)[O-])c4nonc34)O2)C(=O)O1
GI50 [1]: 21.9 µM
GI50 (St-4): 33.1 µM
GI50 (DMS-114): 0.01 µM
GI50 (SF-268): 89.1 µM
GI50 [2]: > 100 µM
GI50 (LOX IMVI): 10.7 µM
GI50 (SF-539): 33.9 µM
GI50 [3]: 21.4 µM
GI50 (DMS-273): 19.1 µM
GI50 [4]: 33.1 µM
GI50 [5]: 64.6 µM
GI50 (KM12): 36.3 µM
GI50 (SF-295): 7.24 µM
GI50 (SNB-78): 97.7 µM
GI50 (SNB-75): 51.3 µM
GI50 [6]: 67.6 µM
